Values joined by “and” are separate entries in the source; they are usually repeats but may differ in a detail not shown here. Equal entries are not always repeated.
System: HEK-293T
Assay: Multiplex assay against HEK293T
Format: toxicity, cell-based
Details: human
Method in brief: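 Per cents of healthy-nucleus cells form the tubulin, mitochondrial-mass and membrane-permeability phenotype values. Live cells were stained at seeding with Hoechst33342, BioTracker Green Microtubule Cytoskeleton Dye, MitoTracker Red and Annexin V Alexa Fluor 680. After compound addition they were imaged on a CQ1 microscope at 37°C and 5% CO2, and CellPathfinder machine-learning gating split them into Hoechst high-intensity objects or normal cells, normal cells into healthy, pyknosed or fragmented nuclei, and pyknosed cells into mitotic or apoptotic.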

[1] = 12 h, 1 µM, compound concentration 1 uM
[2] = 12 h, 10 µM, compound concentration 10 uM
[3] = 24 h, 1 µM, compound concentration 1 uM
[4] = 24 h, 10 µM, compound concentration 10 uM
[5] = 48 h, 1 µM, compound concentration 1 uM
[6] = 48 h, 10 µM, compound concentration 10 uM

For OCCCNc1cc(-c2ccnc(Nc3cccc(Cl)c3)n2)ccn1, the “Population Apoptotic (%)” value [1] was 66% and 65%, the “Population Fragmented Nuclei (%)” value [1] was 9% and 8% and the “Population Healthy Nuclei (%)” value [1] was 66% and 74%. The “Population Hoechst High Intensity Objects (%)” value [1] was 14% and 11%, the “Population Membrane Permeable-Phenotype (%)” value [1] was 0% and the “Population Mitochondria Different-Phenotype (%)” value [1] was 82% and 88%. For the same compound, the “Population Mitotic Cells (%)” value [1] was 33% and 34%, the “Population Normal (%)” value [1] was 85% and 88% and the “Population Pyknosed Nuclei (%)” value [1] was 24% and 16%. For the same compound, the “Population Tubulin-Different-Phenotype (%)” value [1] was 75% and 57%, the “Total Cell Count” value [1] was 204 and 173 and the “Population Apoptotic (%)” value [2] was 78% and 75%. The “Population Fragmented Nuclei (%)” value [2] was 14%, the “Population Healthy Nuclei (%)” value [2] was 55% and 67% and the “Population Hoechst High Intensity Objects (%)” value [2] was 30% and 41%. For the same compound, the “Population Membrane Permeable-Phenotype (%)” value [2] was 1% and 10%, the “Population Mitochondria Different-Phenotype (%)” value [2] was 83% and 85% and the “Population Mitotic Cells (%)” value [2] was 21% and 25%. For the same compound, the “Population Normal (%)” value [2] was 69% and 58%, the “Population Pyknosed Nuclei (%)” value [2] was 30% and 18% and the “Population Tubulin-Different-Phenotype (%)” value [2] was 80% and 72%. The “Total Cell Count” value [2] was 249 and 224, the “Population Apoptotic (%)” value [3] was 91% and 77% and the “Population Fragmented Nuclei (%)” value [3] was 10% and 13%. The “Population Healthy Nuclei (%)” value [3] was 66% and 76%, the “Population Hoechst High Intensity Objects (%)” value [3] was 14% and 15% and the “Population Membrane Permeable-Phenotype (%)” value [3] was 0%. The “Population Mitochondria Different-Phenotype (%)” value [3] was 80% and 86%, the “Population Mitotic Cells (%)” value [3] was 8% and 22% and the “Population Normal (%)” value [3] was 85% and 84%. The “Population Pyknosed Nuclei (%)” value [3] was 22% and 10%, the “Population Tubulin-Different-Phenotype (%)” value [3] was 61% and the “Total Cell Count” value [3] was 228 and 202. For the same compound, the “Population Apoptotic (%)” value [4] was 71% and 78%, the “Population Fragmented Nuclei (%)” value [4] was 16% and 15% and the “Population Healthy Nuclei (%)” value [4] was 44% and 54%. The “Population Hoechst High Intensity Objects (%)” value [4] was 41% and 45%, the “Population Membrane Permeable-Phenotype (%)” value [4] was 0% and 3% and the “Population Mitochondria Different-Phenotype (%)” value [4] was 85% and 91%. The “Population Mitotic Cells (%)” value [4] was 28% and 21%, the “Population Normal (%)” value [4] was 58% and 54% and the “Population Pyknosed Nuclei (%)” value [4] was 38% and 29%. The “Population Tubulin-Different-Phenotype (%)” value [4] was 88% and 82%, the “Total Cell Count” value [4] was 237 and 207 and the “Population Apoptotic (%)” value [5] was 82% and 61%. The “Population Fragmented Nuclei (%)” value [5] was 12% and 17%, the “Population Healthy Nuclei (%)” value [5] was 51% and 65% and the “Population Hoechst High Intensity Objects (%)” value [5] was 18% and 21%. For the same compound, the “Population Membrane Permeable-Phenotype (%)” value [5] was 1% and 0%, the “Population Mitochondria Different-Phenotype (%)” value [5] was 88% and 84% and the “Population Mitotic Cells (%)” value [5] was 17% and 38%. The “Population Normal (%)” value [5] was 81% and 78%, the “Population Pyknosed Nuclei (%)” value [5] was 35% and 17% and the “Population Tubulin-Different-Phenotype (%)” value [5] was 68% and 59%. The “Total Cell Count” value [5] was 232 and 193, the “Population Apoptotic (%)” value [6] was 71% and 83% and the “Population Fragmented Nuclei (%)” value [6] was 16% and 25%. The “Population Healthy Nuclei (%)” value [6] was 46%, the “Population Hoechst High Intensity Objects (%)” value [6] was 57% and 56% and the “Population Membrane Permeable-Phenotype (%)” value [6] was 1% and 8%. The “Population Mitochondria Different-Phenotype (%)” value [6] was 78% and 85%, the “Population Mitotic Cells (%)” value [6] was 28% and 16% and the “Population Normal (%)” value [6] was 42% and 43%. The “Population Pyknosed Nuclei (%)” value [6] was 37% and 28%, the “Population Tubulin-Different-Phenotype (%)” value [6] was 76% and 79% and the “Total Cell Count” value [6] was 262 and 238.

With COc1cc(/C=C(\C#N)C(=O)Nc2nnc(C(F)(F)F)s2)ccc1OCc1ccc(C(F)(F)F)cc1C(F)(F)F the “Population Apoptotic (%)” value [1] was 10% and 12.9%, the “Population Fragmented Nuclei (%)” value [1] was 2.37% and 4.7% and the “Population Hoechst High Intensity Objects (%)” value [1] was 0.67% and 0%. The “Population Membrane Permeable-Phenotype (%)” value [1] was 0%, the “Population Mitochondria Different-Phenotype (%)” value [1] was 45.57% and 22.22% and the “Population Mitotic Cells (%)” value [1] was 90% and 87.1%. The “Population Normal (%)” value [1] was 99.33% and 100%, the “Population Pyknosed Nuclei (%)” value [1] was 44.07% and 83.22% and the “Total Cell Count” value [1] was 297 and 149. The “Population Apoptotic (%)” value [2] was 7.56% and 15.32%, the “Population Fragmented Nuclei (%)” value [2] was 3.37% and 4.96% and the “Population Hoechst High Intensity Objects (%)” value [2] was 0%. For the same compound, the “Population Membrane Permeable-Phenotype (%)” value [2] was 0%, the “Population Mitochondria Different-Phenotype (%)” value [2] was 33.93% and 13.04% and the “Population Mitotic Cells (%)” value [2] was 92.44% and 84.68%. For the same compound, the “Population Normal (%)” value [2] was 100%, the “Population Pyknosed Nuclei (%)” value [2] was 40.07% and 78.72% and the “Total Cell Count” value [2] was 297 and 141. For the same compound, the “Population Apoptotic (%)” value [3] was 13% and 14.66%, the “Population Fragmented Nuclei (%)” value [3] was 1.79% and 2.79% and the “Population Healthy Nuclei (%)” value [3] was 75.89% and 32.4%. The “Population Hoechst High Intensity Objects (%)” value [3] was 0.22% and 0%, the “Population Membrane Permeable-Phenotype (%)” value [3] was 1.18% and 0% and the “Population Mitochondria Different-Phenotype (%)” value [3] was 13.82% and 22.41%. For the same compound, the “Population Mitotic Cells (%)” value [3] was 87% and 85.34%, the “Population Normal (%)” value [3] was 99.78% and 100% and the “Population Pyknosed Nuclei (%)” value [3] was 22.32% and 64.8%. The “Population Tubulin-Different-Phenotype (%)” value [3] was 11.47% and 13.79%, the “Total Cell Count” value [3] was 449 and 179 and the “Population Apoptotic (%)” value [4] was 11.22% and 19.54%. For the same compound, the “Population Fragmented Nuclei (%)” value [4] was 0.62% and 1.78%, the “Population Healthy Nuclei (%)” value [4] was 79% and 46.75% and the “Population Hoechst High Intensity Objects (%)” value [4] was 0% and 0.59%. The “Population Membrane Permeable-Phenotype (%)” value [4] was 0.79% and 1.27%, the “Population Mitotic Cells (%)” value [4] was 88.78% and 80.46% and the “Population Normal (%)” value [4] was 100% and 99.41%. For the same compound, the “Population Pyknosed Nuclei (%)” value [4] was 20.37% and 51.48%, the “Population Tubulin-Different-Phenotype (%)” value [4] was 9.47% and 5.06% and the “Total Cell Count” value [4] was 481 and 170. The “Population Apoptotic (%)” value [5] was 10.37% and 13.92%, the “Population Fragmented Nuclei (%)” value [5] was 1.93% and 3.61% and the “Population Healthy Nuclei (%)” value [5] was 85.65% and 55.67%. The “Population Hoechst High Intensity Objects (%)” value [5] was 0.09% and 1.52%, the “Population Membrane Permeable-Phenotype (%)” value [5] was 4.73% and 1.85% and the “Population Mitochondria Different-Phenotype (%)” value [5] was 13.1% and 24.07%. The “Population Mitotic Cells (%)” value [5] was 89.63% and 86.08%, the “Population Normal (%)” value [5] was 99.91% and 98.48% and the “Population Fragmented Nuclei (%)” value [6] was 1.97% and 2.88%. The “Population Healthy Nuclei (%)” value [6] was 88.86% and 79.5%, the “Population Hoechst High Intensity Objects (%)” value [6] was 0% and 2.11% and the “Population Membrane Permeable-Phenotype (%)” value [6] was 4.71% and 1.81%. For the same compound, the “Population Mitochondria Different-Phenotype (%)” value [6] was 9.16% and 21.72%, the “Population Mitotic Cells (%)” value [6] was 88.79% and 63.27% and the “Population Normal (%)” value [6] was 100% and 97.89%. The “Population Pyknosed Nuclei (%)” value [6] was 9.16% and 17.63%.
